Screens (PubChem BioAssay)
In the library only some 3.1% were active in any assay of this set; here they are far more common.
H9c2 TAG inh – inhibitors of triacylglycerol accumulation, primary screen, cell-based, uHTS, fluorescence, H9c2 | 230,000 tested, 0.66% active | inhibition, % at 12.5 µM | AID 651582, 2012 | H9c2 cells, Nile Red lipid (TAG) fluorescence; cells loaded with 200 µM oleic acid;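 active = pattern-corrected inhibition of lipid staining of at least 50% with the nuclear-stain viability signal not falling by more than 50%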
Beta apoptosis – inhibitors of cytokine-induced beta cell apoptosis, primary screen, luminescence; INS-1E cytokine-induced death, ATP luminescence, 48 h; percent of positive-control rescue, neutral wells zero; protection from apoptosis, % (concentration not given with the values); 300,000 tested, 0.8% active;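 active = Every replicate reaches about 75%, or at least half do and their mean reaches it too, limit read from the data; inconclusive = At least half of replicates reach the limit but their mean does not; inactive = Under half of replicates reach the limit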;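 also: higher means more ATP so stronger rescue from cytokine killing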
CSC inhib – cancer stem cell viability inhibitors, primary screen, luminescence. 300,000 tested, 1.1% active. cancer stem cell-like cells viability. inhibition, % at 7.5 µM. AID 2717, 2010; in the data active = inhibition above about 75%; inconclusive = no clear call, values can overlap the other calls; tested in HMLE shEcad cells
A1 inh – caspase 3/7 activation in MEF A1-2A-BIM cells, primary screen, A1 inhibitor project, cell-based, luminescence, HTS. 330,000 tested, 0.066% active. caspase activation, % (concentration not given with the values). Caspase-Glo 3/7 luminescence, 3 h; percent of clofoctol response, vehicle zero;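 active = over half of replicate activation scores above 10%, or exactly half above 10 with the replicate mean above 10; inconclusive = replicate mean below 10 yet half the replicates above 10; inactive = over half of replicates below 10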
Calb FLC – C. albicans growth inhibition with fluconazole, primary screen, CaCi-2 strain, Alamar Blue fluorescence. C. albicans CaCi-2 + fluconazole, 48 h. growth inhibition, % (concentration not given with the values). 300,000 tested, 0.57% active. AID 1979, 2009;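 active = growth inhibition above about 58% in most replicates, limit read from the data, passing the limit was not always enough; inconclusive = exactly half the replicates above a set limit; inactive = most replicates below a set limit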;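 also: all wells also contain fluconazole at 8 µg/ml as a sub-toxic cotreatment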
T cruzi inh – inhibitors of intracellular T. cruzi growth, primary screen, luminescence, NIH3T3 host cells. 300,000 tested, 1.4% active. T. cruzi beta-gal in NIH3T3, 90 h. inhibition, % (no concentration beside the values);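 active = mean inhibition across valid replicates above about 55%, limit read from the data; inconclusive = mean below that limit but half or more replicates reach it; inactive = mean below it, under half of replicates reach it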;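 also: signal also drops with host cell toxicity which is not excluded here; higher percent means less beta-gal luminescence so fewer parasites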
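System: NIH/3T3 fibroblasts plus reporter T. cruzi. Medium: DMEM plus 2% FBS. Probe or stimulus: 5000 reporter trypomastigotes per well. Compound: single 50 nL compound addition per well in DMSO. Incubation: co-culture of at least 90 h after 3 h attachment. Detection: GalScreen β-gal luminescence, detergent lysis, 60 min. Evaluation: parasite load inhibition, %.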
Each line names hits and unclear results; the compound was inactive in the other large screens.

O=C(O)C1C2CCC(O2)C1C(=O)Nc1ccc(Br)cc1F (stereo not given)	none
CN(C)c1ccc(NC(=O)c2cn(-c3ccccc3)nc2-c2cccs2)cc1	none (no result: Beta apoptosis)
Cc1cccc(NC(=S)NNc2ncc(C(F)(F)F)cc2Cl)c1	Calb FLC inconclusive (no result: H9c2 TAG inh)
CC(=O)Nc1ccc(NC(=O)C2CCN(C(=O)c3cccs3)CC2)cc1	none (no result: H9c2 TAG inh)
COc1ccc(NC(=O)c2ccc(C(=O)Nc3ccc(OC)cc3OC)cc2)c(OC)c1	Calb FLC inconclusive
CC(=O)Nc1ccc(S(=O)(=O)c2ccc(N)cc2)cc1	none (no result: Beta apoptosis, Calb FLC)
CN(CC(=O)Nc1ccc(S(=O)(=O)N2CCCC2)cc1)Cc1ccc(Cl)cc1	T cruzi inh 57 (no result: H9c2 TAG inh)
COc1ccc(-n2cc(-c3ccccc3)[n+]3c2CCCCC3)cc1	Beta apoptosis 99, T cruzi inh 81
CCn1cc([N+](=O)[O-])c(C(=O)N2N=C(c3ccc4ccccc4c3)CC2c2ccccc2O)n1 (stereo not given)	H9c2 TAG inh 71.1
CN(C)S(=O)(=O)n1cc(/C=C(\NC(=O)c2ccccc2F)C(=O)NCCCn2ccnc2)c2ccccc21	none (no result: H9c2 TAG inh, Beta apoptosis, CSC inhib, A1 inh)
COc1ccc(Cc2nc3ccc(C(=O)NCc4cc(C)no4)cc3o2)cc1	none
CC(=NO)c1ccc2c(c1)C(=NO)c1ccccc1-2	none (no result: Beta apoptosis, CSC inhib, A1 inh, Calb FLC, T cruzi inh)
CCOC(=O)c1c(NC(=O)c2c(-c3ccccc3)noc2C)sc(C)c1-c1ccccc1	T cruzi inh 63.1
CCC(C)NC(=O)CSc1ccc(S(=O)(=O)N(C)C2CCCCC2)cn1 (stereo not given)	none (no result: Calb FLC, T cruzi inh)
C=CCn1c(SCN2C(=O)c3ccccc3C2=O)nc2ccc(Cl)cc2c1=O	Beta apoptosis 98 (no result: H9c2 TAG inh)
O=C(Nc1cc(Cl)ccc1-n1cncn1)c1ccco1	none
Cc1cc(C(=O)N/N=C/c2ccc(-c3ccccc3Cl)o2)n[nH]1	T cruzi inh 62.4 (no result: H9c2 TAG inh)
Cc1cc(OCCOCCN2CCCC2)ccc1C(C)C	T cruzi inh 56.6
S=C(Nc1ccccc1)N1CCn2cccc2C1c1cccnc1 (stereo not given)	none
COC(=O)N1CCN(c2ccc(Cl)c(Cl)c2)CC1	none (no result: H9c2 TAG inh)
CC1=C(C(=O)OC2CCCCC2)C(c2cccnc2)n2nnnc2N1 (stereo not given)	T cruzi inh 59.2 (no result: H9c2 TAG inh)
Cc1[nH]c2ccccc2c1C=NNC(=O)c1cc(-c2cccnc2)nc2ccccc12	none (no result: Calb FLC, T cruzi inh)
Cc1ccc(S(=O)(=O)N2[C@@H](c3ccc(Cl)cc3)C(C(=O)O)=C[C@H]2C(C)(C)C)cc1	none (no result: Calb FLC, T cruzi inh)
CCN(C(=O)CC(C)C)c1nnc(Cn2nnc3ccccc32)s1	none
O=C(Nc1cc(Cl)ccc1-n1cncn1)c1ccc([N+](=O)[O-])s1	Beta apoptosis 102, T cruzi inh 69
COc1cc(OC)cc(C(=O)/C=C2\Sc3ccccc3N2C)c1	none
O=C(Nc1ccccc1)c1ccc(Nc2c([N+](=O)[O-])cc([N+](=O)[O-])c3ccccc23)cc1	T cruzi inh 66 (no result: H9c2 TAG inh)
COc1ccc2nc(C)cc(Nc3ccc(N4CCOCC4)cc3)c2c1	T cruzi inh 61 (no result: H9c2 TAG inh, Beta apoptosis, CSC inhib)
COc1ccc(O)c(/C=N/Nc2nc(Nc3ccccc3)nc(-n3nc(C)cc3C)n2)c1	Beta apoptosis 96.0, CSC inhib 92.4
Cc1ccc(C(=O)c2ccc(C)cc2)cc1	none
C[C@@H](C(=O)NCCc1ccccc1)N1C(=O)N2CCc3c([nH]c4ccccc34)[C@@]2(C)C1=O	T cruzi inh 61.3 (no result: H9c2 TAG inh)
Cc1ccc2c(c1)N(C)/C(=C/c1cccc[n+]1CCO)S2	Beta apoptosis 98, T cruzi inh inconclusive (no result: H9c2 TAG inh)
CCOC(=O)C(=Cc1ccc(-n2ccnc2)cc1)C(=O)OCC	CSC inhib 86 (no result: H9c2 TAG inh)
O=C(NCc1cccnc1)c1ccc(NC(=O)c2ccc(Br)cc2)cc1	Beta apoptosis 140, CSC inhib 85 (no result: H9c2 TAG inh)
Cc1nc2c(C(=O)NCc3ccc4c(c3)OCO4)cnn2c(C)c1Cc1ccc(F)cc1Cl	none (no result: H9c2 TAG inh)
